# In ChEMBL document CHEMBL4480455, “Anti-inflammatory Property of Imperatorin on Alveolar Macrophages and Inflammatory Lung Injury” (J Nat Prod, 2019):
# The source made the active and inactive calls. The rule behind the calls is not given here.
# How the values were obtained:
# [1] = organism: Mus musculus; test: Antiinflammatory activity in mouse MHS cells assessed as reduction in zymosan-induced PGE2 production at 1.5 to 15 ug/ml preincubated for 30 mins followed by zymosan challenge and measured after 6 to 24 hrs by ELISA; format: functional, cell-based
# Outline: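 MH-S cells pretreated for 30 min, then given zymosan 10 μg/mL for 24 h. Supernatant PGE2 measured by competitive ELISA: acetylcholinesterase tracer plus monoclonal antibody, 4 °C for 18 h, Ellman's reagent development, absorbance at 405 nm. Mean ± SD, n≥3.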
# [2] = Effect on nitrite level in mouse MHS cells at 1.5 to 15 ug/ml after 30 mins by Griess assay; format: ADME, cell-based; conditions: 0.5 h
# [3] = Cytotoxicity against mouse MHS cells assessed as effect on cell viability at 1.5 to 15 ug/ml measured after 30 mins by sulforhodamine B assay; format: cell-based; conditions: 0.5 h
# [4] = Cytotoxicity against zymosan-induced mouse MHS cells assessed as effect on cell viability at 1.5 to 15 ug/ml preincubated for 30 mins followed by zymosan challenge and measured after 6 to 24 hrs by sulforhodamine B assay; format: cell-based
# Outline: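 MH-S cells exposed to test agent and zymosan (10 μg/mL). Viability by sulforhodamine B: fixed in 10% trichloroacetic acid, stained 30 min with 0.4% (w/v) SRB, dissolved in 10 mM Tris, read at OD 515 nm. Mean ± SD, n≥3.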
# [5] = organism: Mus musculus; test: Antiinflammatory activity in mouse MHS cells assessed as reduction in zymosan-induced IL-6 mRNA expression preincubated for 30 mins followed by zymosan challenge and measured after 6 to 24 hrs by TRIzol reagent based qRT-PCR analysis; format: functional, cell-based
# Outline: (§1)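 MH-S alveolar macrophages grown in RPMI 1640 with 10% FBS at 37 °C and 5% CO2. Cells pretreated for 30 min, then given zymosan 10 μg/mL for 6 h. mRNA measured by SYBR Green real-time PCR (95 °C 10 min; 42 cycles of 95 °C 10 s, 60 °C 60 s) with actin as reference. Normalized to control; mean ± SD, n≥3.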
# [6] = organism: Mus musculus; test: Antiinflammatory activity in mouse MHS cells assessed as reduction in zymosan-induced TNFalpha mRNA expression preincubated for 30 mins followed by zymosan challenge and measured after 6 to 24 hrs by TRIzol reagent based qRT-PCR analysis; format: functional, cell-based; outline: as §1
# [7] = organism: Mus musculus; test: Antiinflammatory activity in mouse MHS cells assessed as reduction in zymosan-induced IL-6 protein expression at 1.5 to 15 ug/ml preincubated for 30 mins followed by zymosan challenge and measured after 6 to 24 hrs; format: functional, cell-based
# Outline: (§2)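 MH-S cells pretreated for 30 min, then given zymosan 10 μg/mL for 24 h. IL-6 and TNFα protein in culture supernatant assessed by cytokine array. Values normalized to control; mean ± SD, n≥3.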
# [8] = organism: Mus musculus; test: Antiinflammatory activity in mouse MHS cells assessed as reduction in zymosan-induced TNFalpha protein expression at 1.5 to 15 ug/ml preincubated for 30 mins followed by zymosan challenge and measured after 6 to 24 hrs; format: functional, cell-based; outline: as §2
# [9] = molecular target: Tyrosine-protein kinase JAK1 (Mus musculus) (UniProt P52332); test: Inhibition of zymosan-induced JAK1 phosphorylation in mouse MHS cells preincubated for 30 mins followed by zymosan challenge and measured after 6 to 24 hrs by Western blot analysis; format: cell-based
# Sequence of Tyrosine-protein kinase JAK1 (Mus musculus) (P52332 whole entry): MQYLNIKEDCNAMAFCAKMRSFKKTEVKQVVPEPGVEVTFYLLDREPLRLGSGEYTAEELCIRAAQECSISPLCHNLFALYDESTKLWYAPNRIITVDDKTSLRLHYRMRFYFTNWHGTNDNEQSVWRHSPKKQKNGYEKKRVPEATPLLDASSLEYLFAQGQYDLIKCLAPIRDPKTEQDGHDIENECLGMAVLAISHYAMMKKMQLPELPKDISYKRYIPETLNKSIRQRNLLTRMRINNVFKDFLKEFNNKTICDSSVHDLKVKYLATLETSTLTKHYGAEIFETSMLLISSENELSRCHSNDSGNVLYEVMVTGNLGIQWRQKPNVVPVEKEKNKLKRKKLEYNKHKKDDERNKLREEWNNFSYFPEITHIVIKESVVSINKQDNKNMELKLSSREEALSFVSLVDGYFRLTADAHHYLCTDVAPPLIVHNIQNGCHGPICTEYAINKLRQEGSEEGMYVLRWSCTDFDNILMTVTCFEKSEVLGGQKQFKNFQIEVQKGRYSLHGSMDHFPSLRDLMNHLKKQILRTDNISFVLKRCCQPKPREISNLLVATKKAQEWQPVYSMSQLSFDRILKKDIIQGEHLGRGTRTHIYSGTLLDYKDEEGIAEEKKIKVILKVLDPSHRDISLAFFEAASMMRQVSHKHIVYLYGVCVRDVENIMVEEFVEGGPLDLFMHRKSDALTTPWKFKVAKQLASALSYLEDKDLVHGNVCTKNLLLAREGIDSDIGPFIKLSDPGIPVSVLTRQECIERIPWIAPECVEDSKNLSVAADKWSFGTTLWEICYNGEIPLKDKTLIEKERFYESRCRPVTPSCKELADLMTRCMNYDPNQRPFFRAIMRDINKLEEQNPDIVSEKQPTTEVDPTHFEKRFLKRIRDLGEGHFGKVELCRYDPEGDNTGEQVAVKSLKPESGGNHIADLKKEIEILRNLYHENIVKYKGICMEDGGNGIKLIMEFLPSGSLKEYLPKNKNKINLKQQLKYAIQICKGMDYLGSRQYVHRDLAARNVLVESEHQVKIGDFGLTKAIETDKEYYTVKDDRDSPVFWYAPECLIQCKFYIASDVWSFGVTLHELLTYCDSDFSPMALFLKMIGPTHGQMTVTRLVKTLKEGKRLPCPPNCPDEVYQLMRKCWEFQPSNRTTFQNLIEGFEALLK
# [10] = molecular target: Signal transducer and activator of transcription 3 (Mus musculus) (UniProt P42227); test: Inhibition of zymosan-induced STAT3 phosphorylation in mouse MHS cells preincubated for 30 mins followed by zymosan challenge and measured after 6 to 24 hrs by Western blot analysis; format: cell-based
# Sequence of Signal transducer and activator of transcription 3 (Mus musculus) (P42227 whole entry): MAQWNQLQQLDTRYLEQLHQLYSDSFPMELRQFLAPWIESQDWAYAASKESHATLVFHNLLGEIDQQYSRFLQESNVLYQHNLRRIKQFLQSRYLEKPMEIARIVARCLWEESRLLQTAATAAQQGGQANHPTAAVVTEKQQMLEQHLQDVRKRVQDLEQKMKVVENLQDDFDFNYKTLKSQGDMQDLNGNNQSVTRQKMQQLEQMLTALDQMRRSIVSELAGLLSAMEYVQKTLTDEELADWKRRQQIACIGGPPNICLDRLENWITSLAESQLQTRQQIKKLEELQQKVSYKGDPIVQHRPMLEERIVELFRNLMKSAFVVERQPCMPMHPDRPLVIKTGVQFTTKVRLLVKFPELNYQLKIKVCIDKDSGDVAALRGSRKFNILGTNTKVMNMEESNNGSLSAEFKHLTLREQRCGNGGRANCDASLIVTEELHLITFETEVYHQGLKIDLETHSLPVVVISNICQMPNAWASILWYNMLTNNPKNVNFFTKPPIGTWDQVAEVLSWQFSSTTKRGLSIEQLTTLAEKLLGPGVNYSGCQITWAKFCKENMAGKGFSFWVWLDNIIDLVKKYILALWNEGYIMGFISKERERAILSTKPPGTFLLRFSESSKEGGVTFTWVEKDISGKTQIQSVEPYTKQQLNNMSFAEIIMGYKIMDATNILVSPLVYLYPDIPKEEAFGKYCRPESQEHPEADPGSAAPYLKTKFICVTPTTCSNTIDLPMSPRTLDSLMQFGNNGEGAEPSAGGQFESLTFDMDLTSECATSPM
# [11] = molecular target: Tyrosine-protein kinase JAK1 (Mus musculus) (UniProt P52332); test: Inhibition of zymosan-induced JAK1 phosphorylation in mouse MHS cells assessed as phosphorylated JAK1 level at 1.5 ug/ml by Western blot analysis relative to tubulin (reference value: 2.2); format: cell-based
# Outline: (§3)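 MH-S cells pretreated, then stimulated with zymosan 10 μg/mL. Phospho-JAK1 (Y1022/1023), phospho-STAT3 (Y705) and phospho-IKKα/β detected by Western blot against total protein and tubulin. Zymosan time course 1–30 min for JAK1/STAT3 and 1–60 min for IKK. Normalized to control; mean ± SD, n≥3.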
# [12] = molecular target: Tyrosine-protein kinase JAK1 (Mus musculus) (UniProt P52332); test: Inhibition of zymosan-induced JAK1 phosphorylation in mouse MHS cells assessed as phosphorylated JAK1 level at 15 ug/ml by Western blot analysis relative to tubulin (reference value: 2.2); format: cell-based; outline: as §3
# [13] = molecular target: Signal transducer and activator of transcription 3 (Mus musculus) (UniProt P42227); test: Inhibition of zymosan-induced STAT3 phosphorylation in mouse MHS cells assessed as phosphorylated STAT3 level at 1.5 ug/ml by Western blot analysis relative to tubulin (reference value: 2.1); format: cell-based; outline: as §3
# [14] = molecular target: Signal transducer and activator of transcription 3 (Mus musculus) (UniProt P42227); test: Inhibition of zymosan-induced STAT3 phosphorylation in mouse MHS cells assessed as phosphorylated STAT3 level at 15 ug/ml by Western blot analysis relative to tubulin (reference value: 2.1); format: cell-based; outline: as §3
# [15] = molecular target: Tyrosine-protein kinase JAK1 (Mus musculus) (UniProt P52332); test: Effect on JAK1 phosphorylation in mouse MHS cells assessed as phosphorylated JAK1 level at 15 ug/ml by Western blot analysis relative to tubulin (reference value: 1); format: cell-based
# [16] = molecular target: Signal transducer and activator of transcription 3 (Mus musculus) (UniProt P42227); test: Effect on STAT3 phosphorylation in mouse MHS cells assessed as phosphorylated STAT3 level at 15 ug/ml by Western blot analysis relative to tubulin (reference value: 1); format: cell-based
# [17] = molecular target: T1, I-kappa-B kinase (Mus musculus) (UniProt Q60680+O88351+O88522); test: Inhibition of zymosan-induced IKK phosphorylation in mouse MHS cells by Western blot analysis; format: cell-based; outline: as §3
# [18] = molecular target: T1, I-kappa-B kinase (Mus musculus); test: Inhibition of zymosan-induced IKK phosphorylation in mouse MHS cells assessed as phosphorylated IKK level at 1.5 ug/ml by Western blot analysis relative to tubulin (reference value: 1.8); format: cell-based; outline: as §3
# [19] = molecular target: T1, I-kappa-B kinase (Mus musculus); test: Inhibition of zymosan-induced IKK phosphorylation in mouse MHS cells assessed as phosphorylated IKK level at 15 ug/ml by Western blot analysis relative to tubulin (reference value: 1.8); format: cell-based; outline: as §3
# [20] = molecular target: T1, I-kappa-B kinase (Mus musculus); test: Effect on IKK phosphorylation in mouse MHS cells assessed as phosphorylated IKK level at 15 ug/ml by Western blot analysis relative to tubulin (reference value: 1); format: cell-based
# [21] = molecular target: Transcription factor p65 (Mus musculus) (UniProt Q04207); test: Inhibition of zymosan-induced NFkappaB p65 nuclear translocation in mouse MHS cells at 15 ug/ml by DAPI staining based immunofluorescence microscopic analysis; format: cell-based
# Sequence of Transcription factor p65 (Mus musculus) (Q04207 whole entry): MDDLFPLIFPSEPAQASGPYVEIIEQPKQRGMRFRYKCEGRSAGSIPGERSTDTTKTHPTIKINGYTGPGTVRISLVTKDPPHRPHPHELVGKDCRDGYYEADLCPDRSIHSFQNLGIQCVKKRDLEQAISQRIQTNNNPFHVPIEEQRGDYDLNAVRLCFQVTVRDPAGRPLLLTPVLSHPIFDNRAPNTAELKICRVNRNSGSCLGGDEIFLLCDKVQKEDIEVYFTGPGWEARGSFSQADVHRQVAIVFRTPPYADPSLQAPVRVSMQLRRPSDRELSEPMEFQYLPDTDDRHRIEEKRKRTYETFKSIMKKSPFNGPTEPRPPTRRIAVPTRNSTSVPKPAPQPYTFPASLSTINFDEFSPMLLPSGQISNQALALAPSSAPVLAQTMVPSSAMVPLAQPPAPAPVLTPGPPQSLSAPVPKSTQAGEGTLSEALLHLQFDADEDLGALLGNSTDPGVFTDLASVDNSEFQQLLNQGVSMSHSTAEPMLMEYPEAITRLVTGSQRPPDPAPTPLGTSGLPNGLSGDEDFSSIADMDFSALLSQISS
# Outline: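 MH-S cells on coverslips pretreated, then given zymosan 10 μg/mL for 3 h. Fixed in 4% paraformaldehyde, permeabilized with 1% Triton X-100, blocked with 4% skim milk. Anti-p65 at 4 °C overnight, FITC secondary 1 h, DAPI nuclear counterstain. Fluorescence microscopy; at least three experiments.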
# [22] = Effect on PGE2 level in mouse MHS cells at 1.5 to 15 ug/ml after 30 mins; conditions: 0.5 h
structure (smiles),measurement,setting,value
CC(C)=CCOc1c2occc2cc2ccc(=O)oc12 [PENTOSALEN],Activity,[1],Active
same,Activity,[2],Non-Toxic
same,Activity,[3],Non-Toxic
same,Activity,[4],Non-Toxic
same,Activity,[5],Dose-dependent effect
same,Activity,[6],Dose-dependent effect
same,Activity,[7],Active
same,Activity,[8],Active
same,inhibition,[9],Dose-dependent effect
same,inhibition,[10],Dose-dependent effect
same,fold change (FC),[11],2.2
same,fold change (FC),[12],1.3
same,fold change (FC),[13],1.8
same,fold change (FC),[14],1.3
same,fold change (FC),[15],1.2
same,fold change (FC),[16],1.2
same,inhibition,[17],Dose-dependent effect
same,fold change (FC),[18],1.2
same,fold change (FC),[19],1
same,fold change (FC),[20],1
same,inhibition,[21],Active
same,Activity,[22],Non-Toxic
